Assay results from ChEMBL document CHEMBL1155454, “The pthaladyns: GTP competitive inhibitors of dynamin I and II GTPase derived from virtual screening” (J Med Chem, 2010).
Calls of active or inactive are those of the source. The calls are words filed in the database; no cut-off is given here.

Tests used:
[1] = organism: Ovis aries; assay: Inhibition of sheep brain dynamin 1 at 300 uM after 30 mins by malachite green method
In short: (§1)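 Enzyme was endogenous dynamin I purified from sheep brain. GTPase activity was read by malachite green phosphate detection, with dynamin and lipid levels set for adequate optical response. Inhibition was also scored at single concentrations of 300 or 400 μM.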

[2] = Inhibition of sheep brain dynamin 1 after 30 mins by malachite green method; design: species or system Ovis aries; in short: as §1
[3] = organism: Ovis aries; assay: Inhibition of sheep brain dynamin 1 at 400 uM after 30 mins by malachite green method; in short: as §1
[4] = target: T1, Dynamin-1 (Rattus norvegicus, UniProt P21575); assay: Inhibition of dynamin 1-mediated synaptic vesicle endocytosis in Sprague-Dawley rat synaptosomes assessed as uptake of FM 4-64 dye after 30 mins by automated acquisition and analysis system; type: subcellular, Brain
T1 sequence (P21575 whole entry): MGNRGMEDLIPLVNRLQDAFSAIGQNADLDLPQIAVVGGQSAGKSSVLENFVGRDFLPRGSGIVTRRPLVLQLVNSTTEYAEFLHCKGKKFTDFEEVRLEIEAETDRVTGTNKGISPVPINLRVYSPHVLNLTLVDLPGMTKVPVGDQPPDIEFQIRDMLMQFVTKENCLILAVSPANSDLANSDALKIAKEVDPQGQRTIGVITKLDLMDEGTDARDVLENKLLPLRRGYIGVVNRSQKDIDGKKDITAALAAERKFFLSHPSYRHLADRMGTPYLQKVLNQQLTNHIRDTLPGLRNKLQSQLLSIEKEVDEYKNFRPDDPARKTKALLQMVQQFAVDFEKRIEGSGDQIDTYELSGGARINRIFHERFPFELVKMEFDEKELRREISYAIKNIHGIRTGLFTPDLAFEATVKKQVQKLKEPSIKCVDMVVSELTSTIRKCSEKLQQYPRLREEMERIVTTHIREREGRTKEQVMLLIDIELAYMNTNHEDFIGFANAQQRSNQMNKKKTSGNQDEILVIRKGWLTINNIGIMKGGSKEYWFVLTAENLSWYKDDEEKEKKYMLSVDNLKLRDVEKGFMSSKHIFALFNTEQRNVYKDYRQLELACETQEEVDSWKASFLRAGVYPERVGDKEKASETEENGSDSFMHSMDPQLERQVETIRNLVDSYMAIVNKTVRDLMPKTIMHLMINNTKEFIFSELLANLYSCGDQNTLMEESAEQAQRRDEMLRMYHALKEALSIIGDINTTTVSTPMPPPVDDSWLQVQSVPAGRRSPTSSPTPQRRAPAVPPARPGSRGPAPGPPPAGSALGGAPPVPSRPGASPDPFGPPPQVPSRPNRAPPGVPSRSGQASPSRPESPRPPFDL
In short: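 Rat brain nerve terminals (isolated synaptosomes) used for synaptic vesicle endocytosis. Endocytosis was tracked as change in uptake of the styryl dye FM4-64, an endocytic marker.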

[5] = organism: Ovis aries; assay: Competitive inhibition of dynamin 1 from sheep brain at 14 to 19 uM by Lineweaver-Burke plot
In short: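 Dynamin I GTPase purified from sheep brain, read by malachite green phosphate release. Michaelis-Menten kinetics with inhibitor at 14, 15, 16, 17, 18 and 19 μM and Mg2+·GTP substrate at 60-200 μM. Double-reciprocal (Lineweaver-Burke) plot of reaction velocity against substrate. Four independent experiments, each in triplicate; mean ± SEM.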

[6] = target: T2, Dynamin-2 (Homo sapiens, UniProt P50570); assay: Inhibition of dynamin 2-mediated receptor-induced endocytosis in human U2OS cells assessed as uptake of Tf-TxR dye after 30 mins by automated acquisition and analysis system; type: cell-based
T2 sequence (P50570 whole entry): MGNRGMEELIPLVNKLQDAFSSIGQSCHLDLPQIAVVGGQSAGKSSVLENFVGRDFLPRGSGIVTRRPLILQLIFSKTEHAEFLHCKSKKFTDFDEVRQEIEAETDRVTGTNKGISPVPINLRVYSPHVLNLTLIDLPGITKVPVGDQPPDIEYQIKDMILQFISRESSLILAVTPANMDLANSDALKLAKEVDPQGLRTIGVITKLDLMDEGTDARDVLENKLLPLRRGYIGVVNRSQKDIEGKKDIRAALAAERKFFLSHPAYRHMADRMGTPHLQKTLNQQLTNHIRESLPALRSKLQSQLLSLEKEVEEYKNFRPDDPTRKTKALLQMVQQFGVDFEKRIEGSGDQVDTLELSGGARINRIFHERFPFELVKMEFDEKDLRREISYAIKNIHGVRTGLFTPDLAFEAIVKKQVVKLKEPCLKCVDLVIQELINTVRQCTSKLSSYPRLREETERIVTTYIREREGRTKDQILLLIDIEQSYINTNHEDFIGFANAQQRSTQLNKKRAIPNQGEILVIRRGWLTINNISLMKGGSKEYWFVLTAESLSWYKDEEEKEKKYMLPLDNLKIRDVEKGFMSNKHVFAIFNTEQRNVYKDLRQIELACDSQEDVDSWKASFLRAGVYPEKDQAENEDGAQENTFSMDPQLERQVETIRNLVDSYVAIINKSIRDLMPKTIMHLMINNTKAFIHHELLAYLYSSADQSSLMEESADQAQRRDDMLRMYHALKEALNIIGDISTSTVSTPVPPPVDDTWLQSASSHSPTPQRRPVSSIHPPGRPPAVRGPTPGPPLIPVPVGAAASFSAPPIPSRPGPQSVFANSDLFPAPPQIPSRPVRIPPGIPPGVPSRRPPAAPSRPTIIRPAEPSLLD

[7] = target: T2, Dynamin-2; assay: Inhibition of recombinant dynamin 2 expressed in Sf9 cells after 30 mins by malachite green method

## CCOC(=O)c1ccc(N2C(=O)c3ccc(C(=O)Nc4cc(Cl)ccc4C(=O)O)cc3C2=O)cc1
[1]
  inhibition: 50%

## CC(C)(C)c1ccc(N2C(=O)c3ccc(C(=O)Nc4cc(Cl)ccc4C(=O)O)cc3C2=O)cc1
[2]
  IC50: 112 µM

## O=C(Nc1cc(Cl)ccc1C(=O)O)c1ccc2c(c1)C(=O)N(Cc1ccccc1)C2=O
[3]
  inhibition: inactive

## O=C(Nc1cc(Cl)ccc1C(=O)O)c1ccc2c(c1)C(=O)N(CCc1ccccc1)C2=O
[3]
  inhibition: inactive

## O=C(Nc1cc(Cl)ccc1C(=O)O)c1ccc2c(c1)C(=O)N(c1ccccc1O)C2=O
[2]
  IC50: 61 µM
[4]; read-out: IC50
  IC50: 119 µM

## O=C(Nc1cc(Cl)ccc1C(=O)O)c1ccc2c(c1)C(=O)N(c1cccc([N+](=O)[O-])c1)C2=O
[2]
  IC50: 17.4 µM
[4]; read-out: IC50
  IC50: 12.9 µM
[5]
  Activity: Active

## COc1ccc(N2C(=O)c3ccc(C(=O)Nc4cc(Cl)ccc4C(=O)O)cc3C2=O)cc1
[2]
  IC50: 78 µM

## O=C(Nc1cc(Cl)ccc1C(=O)O)c1ccc2c(c1)C(=O)N(CCCCc1ccccc1)C2=O
[3]
  inhibition: inactive

## COc1cccc(N2C(=O)c3ccc(C(=O)Nc4cc(Cl)ccc4C(=O)O)cc3C2=O)c1
[3]
  inhibition: inactive

## O=C(Nc1cc(Cl)ccc1C(=O)O)c1ccc2c(c1)C(=O)N(c1ccccc1-c1ccccc1)C2=O
[2]
  IC50: > 400 µM
[3]
  inhibition: 40%

## O=C(Nc1cc(Cl)ccc1C(=O)O)c1ccc2c(c1)C(=O)N(c1cccc3ccccc13)C2=O
[3]
  inhibition: inactive

## O=C(Nc1cc(Cl)ccc1C(=O)O)c1ccc2c(c1)C(=O)N(c1ccccc1C(=O)O)C2=O
[2]
  IC50: 184 µM

## O=C(Nc1cc(Cl)ccc1C(=O)O)c1ccc2c(c1)C(=O)N(c1ccccc1)C2=O
[3]
  inhibition: inactive

## Nc1ccccc1N1C(=O)c2ccc(C(=O)Nc3cc(Cl)ccc3C(=O)O)cc2C1=O
[2]
  IC50: 311 µM

## Nc1cccc(N2C(=O)c3ccc(C(=O)Nc4cc(Cl)ccc4C(=O)O)cc3C2=O)c1
[2]
  IC50: 94 µM

## O=C(Nc1cc(Cl)ccc1C(=O)O)c1ccc2c(c1)C(=O)N(c1cccc(CO)c1)C2=O
[2]
  IC50: 111 µM

## O=C(Nc1cc(Cl)ccc1C(=O)O)c1ccc2c(c1)C(=O)N(c1ccc(O)cc1)C2=O
[6]
  IC50: Not Active
[2]
  IC50: 39.8 µM
[4]
  IC50: Not Active
[7]
  IC50: 114 µM

## O=C(Nc1cc(Cl)ccc1C(=O)O)c1ccc2c(c1)C(=O)N(c1ccc(CO)cc1)C2=O
[2]
  IC50: 4.58 µM
[4]; read-out: IC50
  IC50: 690 µM

## CSc1ccc(N2C(=O)c3ccc(C(=O)Nc4cc(Cl)ccc4C(=O)O)cc3C2=O)cc1
[3]
  inhibition: inactive

## O=C(O)CCc1ccc(N2C(=O)c3ccc(C(=O)Nc4cc(Cl)ccc4C(=O)O)cc3C2=O)cc1
[2]
  IC50: 104 µM

## O=C(Nc1cc(Cl)ccc1C(=O)O)c1ccc2c(c1)C(=O)N(c1ccc(C(=O)O)c(O)c1)C2=O
[2]
  IC50: 267 µM

## O=C(O)Cc1ccc(N2C(=O)c3ccc(C(=O)Nc4cc(Cl)ccc4C(=O)O)cc3C2=O)cc1
[2]
  IC50: 95.5 µM

## COc1ccc(CN2C(=O)c3ccc(C(=O)Nc4cc(Cl)ccc4C(=O)O)cc3C2=O)cc1
[3]
  inhibition: inactive

## O=C(Nc1cc(Cl)ccc1C(=O)O)c1ccc2c(c1)C(=O)N(c1cccc(O)c1)C2=O
[3]
  inhibition: inactive

## O=C(Nc1cc(Cl)ccc1C(=O)O)c1ccc2c(c1)C(=O)N(Cc1cccnc1)C2=O
[2]
  IC50: 84 µM

## O=C(Nc1cc(Cl)ccc1C(=O)O)c1ccc2c(c1)C(=O)N(C1CCCc3ccccc31)C2=O (centres undefined)
[3]
  inhibition: inactive

## Nc1ccc(N2C(=O)c3ccc(C(=O)Nc4cc(Cl)ccc4C(=O)O)cc3C2=O)cc1
[3]
  inhibition: inactive

## O=C(O)c1ccc(N2C(=O)c3ccc(C(=O)Nc4cc(Cl)ccc4C(=O)O)cc3C2=O)cc1
[2]
  IC50: 95 µM

## O=C(Nc1cc(Cl)ccc1C(=O)O)c1ccc2c(c1)C(=O)N(c1ccccc1CO)C2=O
[3]
  inhibition: inactive

## O=C(Nc1cc(Cl)ccc1C(=O)O)c1ccc2c(c1)C(=O)N(c1ccc([N+](=O)[O-])cc1)C2=O
[2]
  IC50: 16.6 µM

## Cc1cccc(C)c1N1C(=O)c2ccc(C(=O)Nc3cc(Cl)ccc3C(=O)O)cc2C1=O
[3]
  inhibition: inactive
